In brackets after ≈: the same amount, converted by molar mass. Activity calls are given as the source filed them. No cut-off for these calls is given here.
Legend:
Assay type in all cases: functional
[1] = test system: Mycobacterium tuberculosis; assay: Antimycobacterial activity against Mycobacterium tuberculosis H37Rv ATCC 27294 assessed as growth inhibition by radiometric BACTEC assay
[2] = test system: Mycobacterium tuberculosis; assay: Antimycobacterial activity against Mycobacterium tuberculosis H37Ra ATCC 25177 assessed as growth inhibition by Alamar blue microdilution broth assay
In short: (§1)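 Alamar blue colorimetric microdilution in Middlebrook 7H9 broth with 0.2% glycerol and ADC enrichment. Primary screen at 1.28 and 12.8 µg/mL. Actives (≤12.8 µg/mL) retested in two-fold dilutions. MIC99 is the lowest concentration giving complete growth inhibition.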

[3] = test system: Mycobacterium tuberculosis; assay: Antimycobacterial activity against Mycobacterium tuberculosis H37Rv ATCC 27294 assessed as growth inhibition at 6.25 ug/ml by radiometric BACTEC assay
In short: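 Primary screen at a single 6.25 µg/mL in radiometric BACTEC 12B medium. Value is percent growth inhibition.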

[4] = test system: Mycobacterium avium; assay: Antimycobacterial activity against Mycobacterium avium Nj211 assessed as growth inhibition by Alamar blue microdilution broth assay; in short: as §1

| SMILES | MIC90 [1] [µg/mL] | MIC99 [2] [µg/mL] | inhibition at 6.25 µg/mL [3] [%] | MIC99 [4] [µg/mL] | inhibition [3] |
| --- | --- | --- | --- | --- | --- |
| CCCCCCCCCCSc1nc(N)nc2c1ncn2CC(=O)N[C@H](C)C(=O)OC | > 6.25 | > 12.8 | 7 | > 12.8 | – |
| CCCCCCCCCCSc1ncnc2c1ncn2CC | > 6.25 | > 12.8 | 89 | > 12.8 | – |
| CCCCCCCCCCSc1nc(N)nc2c1ncn2CC(O)CO (stereo not given) | > 6.25 | > 12.8 | 49 | > 12.8 | – |
| Cc1ccc(Oc2nc(N)nc3[nH]cnc23)cc1 | – | – | – | – | inactive |
| CCCCCCCCCCOc1ncnc2[nH]cnc12 [6-(DECYLOXY)PURINE] | < 6.25 | > 12.8 | 96 | > 12.8 | – |
| Nc1nc(OCc2ccc(Cl)c(Cl)c2)c2nc[nH]c2n1 | > 6.25 | > 12.8 | 24 | > 12.8 | – |
| CCCCCCCCCCOc1nc(N)nc2c1ncn2CC(=O)O | – | – | – | – | inactive |
| CCCCCCCCCCOc1nc(N)nc2[nH]cnc12 | 3.13 (≈ 10.7 µM) | > 12.8 | 91 | > 12.8 | – |
| CC(C)Oc1nc(Cl)nc2[nH]cnc12 | > 6.25 | > 12.8 | 23 | > 12.8 | – |
| CCCCCCCCCCSc1nc(CC)nc2[nH]cnc12 | > 6.25 | > 12.8 | 84 | > 12.8 | – |
| c1nc(OCC2CCCCC2)c2nc[nH]c2n1 | > 6.25 | > 12.8 | 6 | > 12.8 | – |
| CCCCCCCCCCSc1nc(N)nc2c1ncn2CC(=O)O | – | – | – | – | inactive |
| CCCCCCCCCCSc1nc(N)nc2c1ncn2CC(=O)N[C@H](CO)C(=O)OC | – | – | – | – | inactive |
| CCCCCCCCCCSc1ncnc2c1ncn2C1CCCC1O (stereo not given) | 6.25 (≈ 16.6 µM) | > 12.8 | 96 | > 12.8 | – |
| CCCCCCCCCCSc1nc(N)nc2c1ncn2CC(=O)N[C@@H](Cc1ccccc1)C(=O)OCC | > 6.25 | > 12.8 | 16 | > 12.8 | – |
| CCCCCCCCCCSc1ncnc2c1ncn2C1CCCCCC1 | > 6.25 | > 12.8 | 81 | > 12.8 | – |
| Cc1cccc(Oc2nc(N)nc3[nH]cnc23)c1 | – | – | – | – | inactive |
| CCCCCCCCCCSc1ncnc2c1ncn2C1CCCCC1O (stereo not given) | > 6.25 | > 12.8 | 90 | > 12.8 | – |
| CCCCCCCCCCSc1ncnc2c1ncn2CCCC | 6.25 (≈ 17.9 µM) | > 12.8 | 98 | > 12.8 | – |
| C=CCn1cnc2c(SCCCCCCCCCC)ncnc21 | 6.25 (≈ 18.8 µM) | > 12.8 | 93 | > 12.8 | – |
| CCCCCCCCCCSc1nc(N)nc2c1ncn2Cc1ccccc1 | > 6.25 | > 12.8 | 82 | > 12.8 | – |
| Nc1nc(Cl)c2ncn(CC(=O)O)c2n1 | – | – | – | – | inactive |
| CC(C)Oc1[nH]c(N)nc2ncnc1-2 | > 6.25 | > 12.8 | 23 | > 12.8 | – |
| Clc1ccc(COc2ncnc3[nH]cnc23)cc1Cl | > 6.25 | > 12.8 | 21 | > 12.8 | – |
| Nc1nc(Oc2ccc(Cl)cc2)c2nc[nH]c2n1 | > 6.25 | > 12.8 | 20 | > 12.8 | – |
| CCCCCCCCCCSc1ncnc2c1ncn2NC(C)=O | > 6.25 | > 12.8 | 92 | > 12.8 | – |
| CCCCCCCCCCSc1ncnc2c1ncn2C1CCCCC1 | > 6.25 | > 12.8 | 85 | > 12.8 | – |
| Nc1nc(OCC2CCCCC2)c2nc[nH]c2n1 | > 6.25 | > 12.8 | 93 | > 12.8 | – |

| SMILES | MIC90 [1] [µg/mL] | MIC99 [2] [µg/mL] | inhibition at 6.25 µg/mL [3] [%] | MIC99 [4] [µg/mL] | inhibition [3] |
| --- | --- | --- | --- | --- | --- |
| CCCCCCCCCCOc1nc(N)nc2c1ncn2CC(=O)OCC | > 6.25 | > 12.8 | 14 | > 12.8 | – |
| CCCCCCCCCCCCOc1nc(Cl)nc2[nH]cnc12 | > 6.25 | > 12.8 | 59 | > 12.8 | – |
| Nc1nc(Oc2ccccc2)c2[nH]cnc2n1 | – | – | – | – | inactive |
| CC(C)Oc1ncnc2[nH]cnc12 [6-[(ISOPROPYL)OXY]PURINE] | > 6.25 | > 12.8 | 23 | > 12.8 | – |
| CCCCCCCCCCSc1ncnc2c1ncn2Cc1ccccc1 | > 6.25 | > 12.8 | 86 | > 12.8 | – |
| Clc1ccc(Oc2nc(Cl)nc3[nH]cnc23)cc1 | > 6.25 | > 12.8 | 8 | > 12.8 | – |
| CCCCCCCCCCSc1nc(N)nc2c1ncn2CC(=O)N[C@@H](Cc1ccccc1)C(=O)OC | – | – | – | – | inactive |
| CCCCCCCCCCOc1nc(N)nc2c1ncn2CC(=O)N[C@@H](Cc1ccccc1)C(=O)OCC | – | – | – | – | inactive |
| Cc1cccc(Oc2nc(Cl)nc3[nH]cnc23)c1 | – | – | – | – | inactive |
| CCCCCCCCCCSc1nc(NC(C)=O)nc2[nH]cnc12 | > 6.25 | > 12.8 | 35 | > 12.8 | – |
| Nc1nc(OCc2ccccc2)c2nc[nH]c2n1 | – | – | – | – | inactive |
| Clc1nc(OCc2ccc(Cl)c(Cl)c2)c2nc[nH]c2n1 | > 6.25 | > 12.8 | 35 | > 12.8 | – |
| CCCCCCCCCCSc1ncnc2c1ncn2CCOC(C)=O | 6.25 (≈ 16.5 µM) | > 12.8 | 96 | > 12.8 | – |
| CCCCCCCCCCSc1nc(N)nc2c1ncn2CC(=O)N[C@@H](CO)C(=O)OC | > 6.25 | > 12.8 | 5 | > 12.8 | – |
| Clc1ccc(Oc2ncnc3[nH]cnc23)cc1 | – | – | – | – | inactive |
| CCCCCCCCCCSc1nc(N)nc2c1ncn2CC(=O)N[C@@H](C)C(=O)OC | – | – | – | – | inactive |
| CCCCCCCCCCSc1nc(SCCCCCCCCCC)c2ncn(COCCO)c2n1 | – | – | – | – | inactive |
| COc1nc(Cl)nc2[nH]cnc12 | > 6.25 | > 12.8 | 24 | > 12.8 | – |
| Clc1nc(OCC2CCCCC2)c2[nH]cnc2n1 | – | – | – | – | inactive |
| Cc1ccc(Oc2nc(Cl)nc3[nH]cnc23)cc1 | – | – | – | – | inactive |
| CCCCCCCCCCOc1nc(Cl)nc2[nH]cnc12 | > 6.25 | > 12.8 | 55 | > 12.8 | – |
| CCCCCCCCCCCCOc1ncnc2[nH]cnc12 [6-(DODECYLOXY)PURINE] | > 6.25 | > 12.8 | 56 | > 12.8 | – |
| CCCCCCCCCCSc1ncnc2c1ncn2CC#N | 1.56 (≈ 4.71 µM) | > 12.8 | 97 | > 12.8 | – |
| CCCCCCCCCCOc1nc(N)nc2c1ncn2CC(=O)N[C@@H](Cc1ccccc1)C(=O)OC | – | – | – | – | inactive |
| CCCCCCCCCCOc1nc(N)nc2c1ncn2CC(=O)N[C@@H](C)C(=O)OC | – | – | – | – | inactive |
| CCCCCCCCCCSc1nc(N)nc2c1ncn2CC(=O)N[C@H](Cc1ccccc1)C(=O)OC | – | – | – | – | inactive |
| CCCCCCCCCCSc1nc(N)nc2c1ncn2CC(=O)N[C@@H](CO)C(=O)OCC | – | – | – | – | inactive |
